According to paper PMC4065498 (Chemical research in toxicology, 2010):
Where “and” joins values, the source holds several entries; their conditions need not be identical. Identical values can stand only once. Entries after “also recorded” stand apart in the source; their conditions may differ.

Assays:
[1] = tested on: CES1-depleted THP1 monocyte lysates; test: PG-G and 2AG hydrolysis by CES1-immunodepleted THP1 monocyte lysates; format: biochemical, human; conditions: 25 μM PG-G or 10 μM 2AG, 30 min; versus preimmune IgG control
Summary of the method: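 THP1 monocyte lysate was solubilised in 50 mM Tris-HCl (pH 7.4) with 0.5% w/v Brij (1 h, 4°C). It was then incubated overnight with anti-CES1 or preimmune IgG plus protein A-agarose, and depletion was checked by western blot. Substrate (25 μM PG-G or 10 μM 2AG) in the same buffer was preheated 5 min at 37°C, then started with 10-30 μg supernatant lysate; 2AG ran 30 min. Reactions were run in duplicate or triplicate across ≥2 IP experiments, compared by Student's t-test.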

recombinant human CES1 [2] = molecular target: T1, recombinant human CES1 (Homo sapiens, UniProt P23141); test: Hydrolysis of 2AG and PG-Gs by recombinant CES1; format: biochemical; conditions: for kcat / Km: human CES1, average ± SE of 2-4 independent experiments
T1 sequence (P23141 18-567): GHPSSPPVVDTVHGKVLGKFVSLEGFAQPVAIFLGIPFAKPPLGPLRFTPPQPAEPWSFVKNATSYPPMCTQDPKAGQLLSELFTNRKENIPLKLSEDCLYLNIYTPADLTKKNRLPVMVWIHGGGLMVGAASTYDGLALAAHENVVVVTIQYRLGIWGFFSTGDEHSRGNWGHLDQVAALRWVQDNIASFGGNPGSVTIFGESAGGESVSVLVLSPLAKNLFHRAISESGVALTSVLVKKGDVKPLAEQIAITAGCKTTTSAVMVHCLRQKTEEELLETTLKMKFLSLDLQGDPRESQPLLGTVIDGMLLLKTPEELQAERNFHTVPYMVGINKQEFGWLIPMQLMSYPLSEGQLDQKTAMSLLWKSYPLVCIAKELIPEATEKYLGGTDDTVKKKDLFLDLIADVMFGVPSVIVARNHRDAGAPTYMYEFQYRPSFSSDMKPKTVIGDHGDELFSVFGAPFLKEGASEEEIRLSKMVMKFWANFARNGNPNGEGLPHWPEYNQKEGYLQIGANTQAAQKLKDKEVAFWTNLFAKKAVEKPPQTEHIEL

[3] = tested on: lipid glyceryl ester hydrolase activities of THP1 monocyte lysates
recombinant human CES2 = molecular target: T2, recombinant human CES2 (Homo sapiens, UniProt O00748); test: Hydrolysis of 2AG and PG-Gs by recombinant CES2; format: biochemical; conditions: for kcat / Km: human CES2, average ± SE of 2-4 independent experiments
T2 sequence (O00748 27-559): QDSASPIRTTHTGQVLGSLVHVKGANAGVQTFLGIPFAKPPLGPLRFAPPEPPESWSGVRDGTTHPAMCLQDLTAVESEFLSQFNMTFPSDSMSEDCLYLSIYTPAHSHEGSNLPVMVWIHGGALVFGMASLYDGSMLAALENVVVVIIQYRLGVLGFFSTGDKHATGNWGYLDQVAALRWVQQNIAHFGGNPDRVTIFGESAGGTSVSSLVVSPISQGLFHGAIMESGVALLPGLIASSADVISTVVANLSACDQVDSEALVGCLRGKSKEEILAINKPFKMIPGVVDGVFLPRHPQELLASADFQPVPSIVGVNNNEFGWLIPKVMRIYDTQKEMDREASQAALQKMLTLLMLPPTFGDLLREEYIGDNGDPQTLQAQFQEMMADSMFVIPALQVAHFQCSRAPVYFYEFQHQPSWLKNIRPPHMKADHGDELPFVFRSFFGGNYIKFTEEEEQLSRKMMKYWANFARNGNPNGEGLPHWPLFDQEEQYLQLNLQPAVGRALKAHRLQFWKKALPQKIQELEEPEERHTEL

[4] = molecular target: T3, native CES1 in THP1 lysates (Homo sapiens, UniProt P23141); test: Activity-based protein profiling with FP-biotin in THP1 lysate: CES1; format: biochemical
T3 sequence (P23141 18-567): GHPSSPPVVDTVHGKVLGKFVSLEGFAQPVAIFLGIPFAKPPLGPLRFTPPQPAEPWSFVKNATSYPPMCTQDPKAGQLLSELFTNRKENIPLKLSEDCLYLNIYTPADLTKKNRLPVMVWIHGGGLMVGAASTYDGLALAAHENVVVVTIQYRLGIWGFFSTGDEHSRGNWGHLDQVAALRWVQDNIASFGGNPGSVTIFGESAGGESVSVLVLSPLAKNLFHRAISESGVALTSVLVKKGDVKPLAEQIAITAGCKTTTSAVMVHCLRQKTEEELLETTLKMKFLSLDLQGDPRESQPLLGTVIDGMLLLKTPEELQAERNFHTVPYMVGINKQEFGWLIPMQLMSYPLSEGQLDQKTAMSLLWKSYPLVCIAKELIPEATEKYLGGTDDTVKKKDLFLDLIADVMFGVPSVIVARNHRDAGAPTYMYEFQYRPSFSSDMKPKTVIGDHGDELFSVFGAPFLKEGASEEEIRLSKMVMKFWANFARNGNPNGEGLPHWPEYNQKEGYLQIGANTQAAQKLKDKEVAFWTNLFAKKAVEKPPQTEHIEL
Summary of the method: (§1)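 THP1 monocyte lysate (1 mg/ml protein in 50 mM Tris-HCl, pH 7.4) was labelled with 2 μM FP-biotin for 1 h at room temperature. Irreversible inhibitors were preincubated for 30 min (37°C) before the probe. For the reversible inhibitor, lysate received inhibitor, then 0.2 μM FP-biotin for 7.5 min, short of full labelling. Reactions were stopped in reducing SDS loading buffer (95°C, 5 min), run on SDS-PAGE and blotted with avidin-HRP.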

recombinant human CES1 [5] = molecular target: T1, recombinant human CES1; test: Recombinant human CES1 activity using pNPV as substrate; format: biochemical; conditions: data not shown
[6] = tested on: 31-32kDa enzyme in THP1 lysates; test: Activity-based protein profiling with FP-biotin in THP1 lysate: 31-32kDa enzyme; format: biochemical, human
Summary of the method: as §1

recombinant human CES1 [7] = molecular target: T1, recombinant human CES1; test: Off-target test: 2AG hydrolysis by recombinant human CES1 with NAM; format: biochemical; conditions: NAM 50 μM, 2AG 25 μM, 10 min pre-incubation
recombinant human MAGL [8] = molecular target: T4, recombinant human MAGL (Homo sapiens, UniProt Q99685); test: Off-target test: 2AG hydrolysis by recombinant human MAGL with S-3030; format: biochemical; conditions: S-3030 50 μM, 2AG 25 μM, 10 min pre-incubation
T4 sequence (Q99685 1-303): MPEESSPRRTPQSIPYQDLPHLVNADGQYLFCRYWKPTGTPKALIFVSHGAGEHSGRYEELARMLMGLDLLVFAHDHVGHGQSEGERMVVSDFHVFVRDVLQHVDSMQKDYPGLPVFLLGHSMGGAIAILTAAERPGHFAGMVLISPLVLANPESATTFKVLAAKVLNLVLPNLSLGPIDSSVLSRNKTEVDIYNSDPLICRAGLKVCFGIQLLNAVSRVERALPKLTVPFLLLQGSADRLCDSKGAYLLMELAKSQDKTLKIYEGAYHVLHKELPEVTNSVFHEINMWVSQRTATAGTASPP

THP1 macrophages = test: In situ formation of PG-Gs by LPS-primed THP1 macrophages given exogenous 2AG; format: cell-based, human; conditions: indomethacin 3 μM added along with CPO prior to 2AG
recombinant human MAGL [9] = molecular target: T4, recombinant human MAGL; format: biochemical; conditions: substrate 25 μM, 15 min, recombinant human enzymes
Summary of the method: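 Purified recombinant human enzymes were compared; CES1 was expressed in baculovirus-infected Spodoptera frugiperda cells.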

[10] = substrate: CCCCC/C=C\C/C=C\C/C=C\C/C=C\CCCC(=O)OC(CO)CO; test: Hydrolysis of 2AG and PG-Gs by recombinant CES1; format: biochemical; conditions: other: human CES1; average ± SE of 2-4 independent experiments; pH 7.4; 37.0 °C
[11] = substrate: CCCCC/C=C\C/C=C\C/C=C\C/C=C\CCCC(=O)OC(CO)CO; test: Hydrolysis of 2AG and PG-Gs by recombinant CES2; format: biochemical; conditions: other: human CES2; average ± SE of 2-4 independent experiments; pH 7.4; 37.0 °C
[12] = maximal inhibition using 100 μM S-3030

## CCCCC/C=C\C/C=C\C/C=C\C/C=C\CCCC(=O)OC(CO)CO [2AG, 2-arachidonoylglycerol]
[1]
  reduction of hydrolysis activity of CES1-depleted lysate: 64%
Recombinant human CES1 [2]
  kcat: 59 min⁻¹
[3]; 25 μM substrate, no inhibitor
  control THP1 lysate hydrolysis activity: 2.5 nmol product/min/mg protein
Recombinant human CES2
  kcat: 43 min⁻¹

## CCCCC/C=C\C/C=C\C/C=C\C/C=C\CCCC(=O)NCCO [AEA, arachidonoyl ethanolamide]
Recombinant human CES1 [2]; amide-containing substrate
  hydrolysis of AEA by recombinant CES1: neither enzyme could hydrolyze
Recombinant human CES2; amide-containing substrate
  hydrolysis of AEA by recombinant CES2: neither enzyme could hydrolyze

## O=C(Oc1ccc([N+](=O)[O-])cc1)N1CCC(C(O)(c2ccc3c(c2)OCO3)c2ccc3c(c2)OCO3)CC1 [JZL184]
[3]; maximal reduction by JZL184
  reduction of PGF2α-G hydrolytic activity in THP1 monocyte lysate: 80%
[4]; JZL184 as low as 0.1 μM
  inhibition of CES1 in THP1 cell lysate (FP-biotin activity blot): completely inhibit
Recombinant human CES1 [5]
  inhibition of recombinant human CES1 activity using pNPV as substrate: potently inhibit
[6]; concentrations as high as 100 μM, 30 min
  inhibition of the 31-32kDa enzyme (FP-biotin activity probe): not inhibited

## CCCCC/C=C\C/C=C\C/C=C\C/C=C\CCCC(=O)N1C(=O)C=CC1=O [NAM, N-arachidonoyl maleimide]
Recombinant human CES1 [7]
  inhibition of recombinant CES1 activity toward 2AG: inhibits

## O=C1C(=O)c2sccc2-c2ccsc21 [S-3030, thieno[3,2-e][1]benzothiophene-4,5-dione]
Recombinant human MAGL [8]
  inhibition of recombinant human MAGL activity: did not inhibit; also recorded: does not inhibit
[3]; [12]
  inhibition of 2AG hydrolysis in THP1 monocyte lysate: 55% and 50%
  inhibition of PGE2-G hydrolysis in THP1 monocyte lysate: 97% and > 95%
  inhibition of PGF2α-G hydrolysis in THP1 monocyte lysate: 80%
[4]
  IC50: ~23 µM
[6]; S-3030 0-100 μM, FP-biotin 0.2 μM, 7.5 min
  inhibition of the 31-32kDa enzyme (FP-biotin band intensity): not reduced

## CN(Cc1cccc(-c2ccncc2)c1)C(=O)Oc1ccc(-c2ccc(C(N)=O)cc2)cc1 [WWL70]
[3]; specific ABHD6 inhibitor
  inhibition of 2AG hydrolytic activity in THP1 cell lysate: did not inhibit; also recorded: does not inhibit

## COc1ccc2c(c1)c(CC(=O)O)c(C)n2C(=O)c1ccc(Cl)cc1 [indomethacin]
THP1 macrophages
  formation of PG-Gs by THP1 macrophages: blocked formation of PG-Gs

## prostaglandin E2 glyceryl ester [PGE2-G]
[1]
  reduction of hydrolysis activity of CES1-depleted lysate: 80%
Recombinant human MAGL [9]
  hydrolysis rate by MAGL relative to CES1: 2 fold
Recombinant human CES1 [2]
  Km: 250 ± 60 µM
  kcat: 90 ± 16^b min^−1
Recombinant human CES2
  Km: 705 ± 380 µM
  kcat: 150 ± 81 min⁻¹

## prostaglandin F2α glyceryl ester [PGF2α-G]
[1]
  reduction of hydrolysis activity of CES1-depleted lysate: 50%
Recombinant human MAGL [9]
  hydrolysis rate by MAGL relative to CES1: 4 fold
Recombinant human CES1 [2]
  Km: 93 ± 43 µM
  kcat: 29 ± 3.5^a,b min^−1
Recombinant human CES2
  hydrolysis relative to PGE2-G using CES2 (judged by kcat/Km): 6.5 fold
  Km: 35 ± 4.1 µM
  kcat: 49 ± 5.4^a min^−1
Recombinant human CES2; Table 1
  hydrolysis by CES2 relative to CES1: three times faster

B1: recombinant human CES1 (Homo sapiens) (protein)
chain: GHPSSPPVVDTVHGKVLGKFVSLEGFAQPVAIFLGIPFAKPPLGPLRFTPPQPAEPWSFVKNATSYPPMCTQDPKAGQLLSELFTNRKENIPLKLSEDCLYLNIYTPADLTKKNRLPVMVWIHGGGLMVGAASTYDGLALAAHENVVVVTIQYRLGIWGFFSTGDEHSRGNWGHLDQVAALRWVQDNIASFGGNPGSVTIFGESAGGESVSVLVLSPLAKNLFHRAISESGVALTSVLVKKGDVKPLAEQIAITAGCKTTTSAVMVHCLRQKTEEELLETTLKMKFLSLDLQGDPRESQPLLGTVIDGMLLLKTPEELQAERNFHTVPYMVGINKQEFGWLIPMQLMSYPLSEGQLDQKTAMSLLWKSYPLVCIAKELIPEATEKYLGGTDDTVKKKDLFLDLIADVMFGVPSVIVARNHRDAGAPTYMYEFQYRPSFSSDMKPKTVIGDHGDELFSVFGAPFLKEGASEEEIRLSKMVMKFWANFARNGNPNGEGLPHWPEYNQKEGYLQIGANTQAAQKLKDKEVAFWTNLFAKKAVEKPPQTEHIEL
[10]
  Km: 49 ± 11 µM
  kcat: 0.983 ± 0.0667 s⁻¹

B2: recombinant human CES2 (Homo sapiens) (protein)
chain: QDSASPIRTTHTGQVLGSLVHVKGANAGVQTFLGIPFAKPPLGPLRFAPPEPPESWSGVRDGTTHPAMCLQDLTAVESEFLSQFNMTFPSDSMSEDCLYLSIYTPAHSHEGSNLPVMVWIHGGALVFGMASLYDGSMLAALENVVVVIIQYRLGVLGFFSTGDKHATGNWGYLDQVAALRWVQQNIAHFGGNPDRVTIFGESAGGTSVSSLVVSPISQGLFHGAIMESGVALLPGLIASSADVISTVVANLSACDQVDSEALVGCLRGKSKEEILAINKPFKMIPGVVDGVFLPRHPQELLASADFQPVPSIVGVNNNEFGWLIPKVMRIYDTQKEMDREASQAALQKMLTLLMLPPTFGDLLREEYIGDNGDPQTLQAQFQEMMADSMFVIPALQVAHFQCSRAPVYFYEFQHQPSWLKNIRPPHMKADHGDELPFVFRSFFGGNYIKFTEEEEQLSRKMMKYWANFARNGNPNGEGLPHWPLFDQEEQYLQLNLQPAVGRALKAHRLQFWKKALPQKIQELEEPEERHTEL
[11]
  Km: 46 ± 13 µM
  kcat: 0.717 ± 0.0667 s⁻¹
